Test results published in ChEMBL document CHEMBL1123227, “Tricyclic epines. Novel (E)- and (Z)-11H-dibenz[b,e]azepines as potential central nervous system agents. Variation of the basic side chain” (1986).

How the values were obtained:
Type in all cases: functional
Mus musculus [1] = organism: Mus musculus; test: Anticholinergic activity relative with respect to clozapine.
Mus musculus [2] = organism: Mus musculus; test: Sedative activity in mice
Mus musculus [3] = organism: Mus musculus; test: Anticholinergic activity in mice.
How it was run: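 Groups of 10 female NMRI mice received a lethal dose of physostigmine (0.825 mg/kg sc). Test substances were given orally 30 min before the physostigmine.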

Mus musculus [4] = organism: Mus musculus; test: Sedative activity relative with respect to clozapine.
Oryctolagus cuniculus = organism: Oryctolagus cuniculus; test: Compound was tested for the muscle-relaxing activity in rabbits
How it was run: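 Muscle electrical activity during contraction was recorded and pulses were counted. A 5 s extension was repeated every 1 min. Once pulse counts were constant (control value), the substance was given iv, and post-dose pulses were related to that value. Four to six animals were used per dose. ED50 was the dose halving muscle activity from the initial value.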

Rattus norvegicus [5] = organism: Rattus norvegicus; test: Compound was tested or the anti-tryptamine activity in rats
How it was run: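 Rats were challenged with tryptamine hydrochloride (16 mg/kg iv), with test substances given ip 30 min beforehand. Activity was scored as absence of clonic front paw movements over a 5 min observation after tryptamine. ED50 was the dose preventing the symptom in half the animals, determined by Probit analysis.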

Rattus norvegicus [6] = organism: Rattus norvegicus; test: Compound was tested or the anti-tryptamine activity in rats relative with respect to clozapine.
How it was run: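 Rats dosed ip 30 min before tryptamine hydrochloride 16 mg/kg iv. Effect means front paw clonic movements absent over 5 min observation after tryptamine. ED50 is the dose preventing the symptom in half the animals (Probit analysis); relative activity referenced to clozapine.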

Rattus norvegicus [7] = organism: Rattus norvegicus; test: Compound was tested for the apomorphine antagonistic activity in rats expressed as relative activity
How it was run: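 Female Sprague–Dawley rats, groups of four to six. Oral dosing 90 min before apomorphine 1.5 mg/kg sc. Jaw movements recorded via implanted electrodes (mandibulogram).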

Row | Compound | Relative activity (Mus musculus [1]) | ED50 (Mus musculus [2]) [mg/kg] | ED50 (Mus musculus [3]) [mg/kg] | Relative activity (Mus musculus [4]) | ED50 (Oryctolagus cuniculus) [mg/kg] | ED50 (Rattus norvegicus [5]) [mg/kg] | Relative activity (Rattus norvegicus [6]) | Relative activity (Rattus norvegicus [7])
1 | N#C/C=C1/c2ccccc2N=C(NCCN2CCCC2)c2ccccc21 | <0.14 | 4.96 | > 100 | 0.96 |  |  |  | 
2 | C[N+]1([O-])CCN(C2=Nc3ccccc3/C(=C\C#N)c3ccccc32)CC1 | 1.61 |  | 8.75 | 0.04 |  |  |  | 
3 | CC1CCN(C2=Nc3ccccc3/C(=C/C#N)c3ccccc32)CC1 | <0.3 | ~68.1 | > 46.4 | 0.07 |  |  |  | 
4 | Cc1ccc2c(c1)N=C(N1CCN(C)CC1)c1ccccc1/C2=C/C#N |  | 33.6 |  |  | 0.25 | 51 | 0.1 | 
5 | C[N+]1([O-])CCCC(COC2=Nc3ccccc3/C(=C/C#N)c3ccccc32)C1 (configuration not stated) | <0.14 | > 100 | > 100 | <0.04 |  |  |  | 
6 | Cc1ccc2c(c1)N=C(N1CCN(CCN3CCOC3=O)CC1)c1ccccc1/C2=C\C#N | <0.3 | 9.56 | > 46.4 | 0.5 |  |  |  | 
7 | CN1CCN(C2=Nc3cc(Cl)ccc3Nc3ccccc32)CC1 [CLOZAPINE] | 1 |  |  | 1 | 0.028 | 5 | 1 | 1
8 | CN1CCC(NC2=Nc3ccccc3/C(=C/C#N)c3ccccc32)CC1 | 0.21 | > 100 | ~68.1 | <0.04 |  |  |  | 
9 | CN1CCCCC1COC1=Nc2ccccc2/C(=C/C#N)c2ccccc21 (configuration not stated) | 0.21 | 43.6 | ~68.1 | 0.11 |  |  |  | 
10 | Cc1ccc2c(c1)N=C(N1CC[N+](C)([O-])CC1)c1ccccc1/C2=C/C#N | 0.45 | 2.66 | 31 | 1.78 |  |  |  | 
11 | CN1CCN(C2=Nc3ccc(Cl)cc3/C(=C/C#N)c3ccccc32)CC1 | 0.88 | 25.6 | 16.1 | 0.19 |  |  |  | 
12 | N#C/C=C1/c2ccccc2N=C(N2CCN(CCN3CCOC3=O)CC2)c2ccccc21 | 0.28 | 39.4 | 51 | 0.12 |  |  |  | 
13 | N#C/C=C1/c2ccccc2N=C(N2CCOCC2)c2ccccc21 | <0.14 | > 100 | > 100 | < 0.04 |  |  |  | 
14 | CN(C)CCCNC1=Nc2ccccc2/C(=C/C#N)c2ccccc21 | <0.3 | > 46.4 | > 46.4 | <0.1 |  |  |  | 
15 | CN1CCCC(CNC2=Nc3ccccc3/C(=C/C#N)c3ccccc32)C1 (configuration not stated) | 0.3 | > 100 | ~46.4 | <0.04 |  |  |  | 
16 | N#C/C=C1/c2ccccc2N=C(NCCN2CCCCC2)c2ccccc21 | <1.41 |  | > 10 |  |  |  |  | 
17 | CCN1CCCC1CNC1=Nc2ccccc2/C(=C/C#N)c2ccccc21 (configuration not stated) | <0.14 | 17.2 | > 100 | 0.28 |  |  |  | 
18 | CN(C)CCN(C)C1=Nc2ccccc2/C(=C/C#N)c2ccccc21 | 0.45 | ~14.7 | ~31.6 | 0.32 |  |  |  | 
19 | CN1CCC(OC2=Nc3ccccc3/C(=C/C#N)c3ccccc32)CC1 | <0.66 | > 21.5 | > 21.5 | <0.22 |  |  |  | 
20 | N#C/C=C1/c2ccccc2N=C(N2CCNCC2)c2ccccc21 | 0.66 | 30.6 | 21.3 | 0.15 |  |  |  | 
21 | N#C/C=C1/c2ccccc2N=C(N2CCN(CCO)CC2)c2ccccc21 | 0.21 | 14.6 | ~68.1 | 0.32 |  |  |  | 
22 | CN(C)CCOC1=Nc2ccccc2/C(=C/C#N)c2ccccc21 | 0.57 | 34.8 | 24.9 | 0.14 |  |  |  | 
23 | CCN(CC)CCNC1=Nc2ccccc2/C(=C/C#N)c2ccccc21 | <0.14 | 5.72 | > 100 | 0.83 |  |  |  | 
24 | CN1CCN(C2=Nc3ccccc3C(=CC#N)c3ccccc32)CC1 |  |  |  |  | 0.059 | 30 | 0.17 | 

Row | Compound | Relative activity (Mus musculus [1]) | ED50 (Mus musculus [2]) [mg/kg] | ED50 (Mus musculus [3]) [mg/kg] | Relative activity (Mus musculus [4]) | ED50 (Oryctolagus cuniculus) [mg/kg] | ED50 (Rattus norvegicus [5]) [mg/kg] | Relative activity (Rattus norvegicus [6]) | Relative activity (Rattus norvegicus [7])
25 | N#C/C=C1/c2ccccc2N=C(NCCN2CCOCC2)c2ccccc21 | <0.14 | 8.12 | > 100 | 0.58 |  |  |  | 
26 | CN1CCN(C2=Nc3ccccc3/C(=C/C#N)c3ccccc32)CC1 | 0.81 |  |  |  | 0.046 | 79 | 0.06 | 
27 | N#C/C=C1/c2ccccc2N=C(NCCN)c2ccccc21 | <0.14 | > 100 | > 100 | <0.04 |  |  |  | 
28 | CCN1CCN(C2=Nc3ccccc3C(=CC#N)c3ccccc32)CC1 |  |  |  |  | ~0.32 | 6.6 | 0.76 | 
29 | CCN1CCN(C2=Nc3ccccc3/C(=C\C#N)c3ccccc32)CC1 |  |  |  |  |  | > 100 | <0.05 | 
30 | CN1CCCC(COC2=Nc3ccccc3/C(=C/C#N)c3ccccc32)C1 (configuration not stated) | 2.38 | > 46.4 | 5.92 | <0.1 |  |  |  | 
31 | CN(C)CCNC1=Nc2ccccc2/C(=C/C#N)c2ccccc21 | <0.14 | 15.5 | > 100 | 0.31 |  |  |  | 
32 | C[N+]1([O-])CCN(C2=Nc3ccccc3C(=CC#N)c3ccccc32)CC1 | 0.89 |  | 15.9 | 0.33 |  |  |  | 
33 | CN1CCN(CCNC2=Nc3ccccc3/C(=C/C#N)c3ccccc32)CC1 | <0.14 | 27.7 | > 100 | 0.17 |  |  |  | 
34 | CCN1CCN(C2=Nc3ccccc3/C(=C/C#N)c3ccccc32)CC1 | <0.66 | 2.79 | > 21.5 | 1.7 |  |  |  | 
35 | CC1CN(C)CCN1C1=Nc2ccccc2/C(=C/C#N)c2ccccc21 (configuration not stated) | 0.66 | ~21.5 | ~21.5 | 0.22 |  |  |  | 
36 | N#C/C=C1/c2ccccc2N=C(N2CCOC(CO)C2)c2ccccc21 (configuration not stated) | 0.3 | > 46.4 | ~46.4 | <0.1 |  |  |  | 
37 | C[N+]1([O-])CCN(C2=Nc3ccccc3/C(=C/C#N)c3ccccc32)CC1 | 0.14 |  | ~100 | 0.26 |  |  |  | 
38 | CN(C)CCCOC1=Nc2ccccc2/C(=C/C#N)c2ccccc21 | 0.59 | > 100 | 24 | <0.04 |  |  |  | 
39 | CN1CCN(C2=Nc3ccccc3/C(=C\C#N)c3ccccc32)CC1 | 3 |  |  | <0.2 | ~1 | 32 | 0.16 | 
40 | Cc1ccc2c(c1)N=C(N1CCN(C)CC1)c1ccccc1C2=CC#N | 0.45 | 0.8 |  | 5.9 | 0.028 | 6 | 0.83 | 
41 | Cc1ccc2c(c1)/C(=C/C#N)c1ccccc1C(N1CCN(C)CC1)=N2 |  |  |  |  | ~0.1 | ~21 | 0.23 | 
42 | N#C/C=C1/c2ccccc2N=C(N2CCC(O)(c3ccccc3)CC2)c2ccccc21 | <0.14 | > 46.4 | > 100 | <0.1 |  |  |  | 
43 | N#C/C=C1/c2ccccc2N=C(N2CC[N+]([O-])(CCO)CC2)c2ccccc21 | 0.36 | 10.3 | 39 | 0.46 |  |  |  | 
44 | CC1CN(C2=Nc3ccccc3/C(=C/C#N)c3ccccc32)CCN1C (configuration not stated) | 1.84 | 8.08 | 7.68 | 0.59 |  |  |  | 
45 | CN1CCCN(C2=Nc3ccccc3/C(=C/C#N)c3ccccc32)CC1 | 2.57 | > 21.5 | 5.49 | <0.22 |  |  |  | 
46 | N#C/C=C1/c2ccccc2N=C(N2CCC(O)CC2)c2ccccc21 | <0.14 | > 46.4 | > 100 | <0.1 |  |  |  | 
47 | Cc1ccc2c(c1)N=C(N1CCN(C)CC1)c1ccccc1/C2=C\C#N |  |  | ~100 |  | 0.014 | 10 | 0.5 | 
48 | CN1CCC(N(C)C2=Nc3ccccc3/C(=C/C#N)c3ccccc32)CC1 | 0.45 | 13.4 | ~31.6 | 0.35 |  |  |  | 
